From ChEMBL document CHEMBL2150955, “Design, synthesis and evaluation of N-(substituted benzothiazol-2-yl)amides as anticonvulsant and neuroprotective” (Eur J Med Chem, 2012)
Values belong to the molecule of their own block, whether it stands above or below them. The source made the active and inactive calls. No cut-off for these calls is given here.

Assays:
[1] = test system: Mus musculus; assay: Anticonvulsant activity in ip dosed mouse assessed as compound concentration causing protection against maximal electroshock-induced seizures in half or more test animals after 0.5 hrs; assay type: functional; conditions: read-out: MED
Procedure, shortened: (§1)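 Albino mice of either sex (25-30 g), housed under standard conditions with free access to pellet diet and water. Compounds given at 30, 100 and 300 mg/kg (n = 6). MES and scPTZ seizures were read at 0.5 h and 4 h. The value recorded is the minimum dose protecting half or more of the mice; 300 mg/kg is the maximum dose.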

[2] = test system: Mus musculus; assay: Anticonvulsant activity in mouse assessed as protection against subcutaneous pentylenetetrazol-induced seizures at 300 mg/kg, ip after 4 hrs; assay type: functional, organism-based; set-up: dose 300 mg/kg; procedure, shortened: as §1
[3] = test system: Mus musculus; assay: Anticonvulsant activity in ip mouse assessed as protection against subcutaneous pentylenetetrazol-induced seizures; assay type: functional
Procedure, shortened: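 This is the Phase II quantitation in albino mice of either sex (25-30 g). […] TD50 came from the rotarod test, read 30 min after dosing. The protective index is TD50/ED50.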

[4] = test system: Mus musculus; assay: Neurotoxicity in ip dosed mouse assessed as minimal motor impairment after 4 hrs by rotarod test; assay type: toxicity, organism-based; conditions: in vivo
Procedure, shortened: (§2)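 Albino mice of either sex (25-30 g) received 30, 100 or 300 mg/kg (n = 6). Neurological deficit was assessed on the rotarod at 0.5 h and 4 h. The value recorded is the minimum dose producing neurotoxicity in half or more of the mice; 300 mg/kg is the maximum dose.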

[5] = test system: Mus musculus; assay: Anticonvulsant activity in ip dosed mouse assessed as compound concentration causing protection against maximal electroshock-induced seizures in half or more test animals after 4 hrs; assay type: functional; conditions: read-out: MED; procedure, shortened: as §1
[6] = test system: Mus musculus; assay: Neurotoxicity in ip dosed mouse assessed as minimal motor impairment after 0.5 hrs by rotarod test; assay type: toxicity, organism-based; conditions: in vivo; procedure, shortened: as §2
[7] = test system: Mus musculus; assay: Anticonvulsant activity in mouse assessed as protection against subcutaneous pentylenetetrazol-induced seizures at 300 mg/kg, ip after 0.5 hrs; assay type: functional, organism-based; set-up: dose 300 mg/kg; procedure, shortened: as §1
[8] = test system: Mus musculus; assay: CNS depressant activity in mouse assessed as immobility time at 100 mg/kg, ip measured 60 mins post dose by porsolt's swimming pool test; assay type: organism-based; set-up: dose 100 mg/kg, route intraperitoneal; conditions: in vivo, 1 h
Procedure, shortened: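 Behavioral depression was measured by Porsolt's swim test in albino mice of either sex. Immobility time (s) was recorded 24 h before as the control and again 60 min after treatment. Values are mean ± SEM of six mice, compared with Student's t test.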

[9] = test system: Mus musculus; assay: Anticonvulsant activity in ip dosed mouse assessed as compound concentration causing protection against subcutaneous pentylenetetrazol-induced seizures in half or more test animals after 4 hrs; assay type: functional; conditions: read-out: MED; procedure, shortened: as §1
[10] = test system: Mus musculus; assay: Neurotoxicity in mouse assessed as minimal motor impairment at 300 mg/kg, ip after 4 hrs by rotarod test; assay type: toxicity, organism-based; set-up: dose 300 mg/kg, route intraperitoneal; conditions: in vivo; procedure, shortened: as §2
[11] = test system: Mus musculus; assay: Anticonvulsant activity in mouse assessed as protection against maximal electroshock-induced seizures at 300 mg/kg, ip after 0.5 hrs; assay type: functional, organism-based; set-up: dose 300 mg/kg; procedure, shortened: as §1
[12] = test system: Mus musculus; assay: Neurotoxicity in mouse assessed as minimal motor impairment at 300 mg/kg, ip after 0.5 hrs by rotarod test; assay type: toxicity, organism-based; set-up: dose 300 mg/kg, route intraperitoneal; conditions: in vivo; procedure, shortened: as §2
[13] = test system: Mus musculus; assay: Anticonvulsant activity in ip dosed mouse assessed as compound concentration causing protection against subcutaneous pentylenetetrazol-induced seizures in half or more test animals after 0.5 hrs; assay type: functional; conditions: read-out: MED; procedure, shortened: as §1
[14] = test system: Mus musculus; assay: Anticonvulsant activity in ip dosed mouse assessed as protection against maximal electroshock-induced seizures; assay type: functional
[15] = test system: Mus musculus; assay: Anticonvulsant activity in mouse assessed as protection against maximal electroshock-induced seizures at 300 mg/kg, ip after 4 hrs; assay type: functional, organism-based; set-up: dose 300 mg/kg; procedure, shortened: as §1

Compound: O=C1NC(=O)C(c2ccccc2)(c2ccccc2)N1 [PHENYTOIN]
minimal effective dose [1]: 30 mg/kg | Activity [2]: inactive | ED50 [3]: > 300 mg/kg | MTC [4]: 100 mg/kg | minimal effective dose [5]: 30 mg/kg | MTC [6]: 100 mg/kg | Activity [7]: inactive

Compound: CC(=O)c1ccc2nc(NC(=O)CCC(=O)c3ccccc3)sc2c1
Time [8]: 168.3 s | minimal effective dose [9]: 300 mg/kg | minimal effective dose [5]: 100 mg/kg | Activity [10]: Non-toxic | Activity [7]: inactive | Activity [11]: inactive | Activity [12]: Non-toxic

Compound: O=C(Nc1nc2ccc(Br)cc2s1)c1ccccc1C(=O)c1ccccc1
minimal effective dose [1]: 300 mg/kg | Activity [2]: inactive | Activity [15]: inactive | Time [8]: 179.1 s | MTC [4]: 300 mg/kg | MTC [6]: 300 mg/kg | Activity [7]: inactive

Compound: O=C(Nc1nc2cc(Cl)c(F)cc2s1)c1ccccc1C(=O)c1ccccc1
minimal effective dose [1]: 300 mg/kg | Activity [2]: inactive | Time [8]: 158.1 s | MTC [4]: 300 mg/kg | minimal effective dose [5]: 300 mg/kg | MTC [6]: 300 mg/kg | Activity [7]: inactive

Compound: O=C(CCC(=O)c1ccccc1)Nc1nc2ccc([N+](=O)[O-])cc2s1
minimal effective dose [1]: 300 mg/kg | Activity [2]: inactive | Activity [15]: inactive | Time [8]: 166.1 s | MTC [4]: 300 mg/kg | Activity [7]: inactive | Activity [12]: Non-toxic

The next lines start with results.

Time [8]: 179.5 s
Compound: NC(=O)N1c2ccccc2C=Cc2ccccc21 [CARBAMAZEPINE]
minimal effective dose [1]: 30 mg/kg | minimal effective dose [9]: 300 mg/kg | ED50 [3]: > 100 mg/kg | MTC [4]: 300 mg/kg | minimal effective dose [5]: 100 mg/kg | MTC [6]: 100 mg/kg | minimal effective dose [13]: 100 mg/kg | ED50 [14]: 8.8 mg/kg

Time [8]: 180 s
Compound: Cc1ccc2nc(NC(=O)c3ccccc3C(=O)c3ccccc3)sc2c1
minimal effective dose [1]: 300 mg/kg | Activity [2]: inactive | Activity [15]: inactive | Activity [10]: Non-toxic | minimal effective dose [13]: 300 mg/kg | Activity [12]: Non-toxic

Time [8]: 162 s
Compound: O=C(CCC(=O)c1ccccc1)Nc1nc2ccc(Br)cc2s1
Activity [2]: inactive | MTC [4]: 300 mg/kg | minimal effective dose [5]: 300 mg/kg | Activity [7]: inactive | Activity [11]: inactive | Activity [12]: Non-toxic

Time [8]: 172.3 s
Compound: CC(=O)c1ccc2nc(NC(=O)c3ccccc3C(=O)c3ccccc3)sc2c1
minimal effective dose [9]: 300 mg/kg | minimal effective dose [5]: 300 mg/kg | Activity [10]: Non-toxic | Activity [7]: inactive | Activity [11]: inactive | Activity [12]: Non-toxic
